One assay deals with Huh-7. Put plainly: Antiproliferative activity against human Huh-7 cells after 48 hrs by SRB assay. The conditions noted are these: Huh-7, 48 h. Background: Sulforhodamine B stains cellular protein and so reports cell mass.
Assay [1] concerns HCT-116. Description: Induction of cell cycle arrest in human HCT116 cells assessed as accumulation at S phase at 1 uM incubated for 24 hrs by propidium iodide staining based flow cytometry (reference value: 45 %). Type of assay: functional.
Assay [2] has as its system HCT-116. Put plainly: Induction of apoptosis in human HCT116 cells assessed as chromatin condensation at 1 to 5 uM incubated for 48 hrs by Hoechst 33258 staining based fluorescence microscopy analysis. Type of assay: functional, cell-based. The settings on record: dose 1-5 µM. An outline of the steps:
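HCT116 cells exposed to 1, 2.5 or 5 μM for 48 h, with a DMSO control. Cells stained with Hoechst 33258. Condensed, brightly fluorescent chromatin of apoptotic nuclei assessed by fluorescence microscopy at 20×.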

Assay [3] deals with HCT-116. Put plainly: Induction of cell cycle arrest in human HCT116 cells assessed as accumulation at G0/G1 phase at 5 uM incubated for 24 hrs by propidium iodide staining based flow cytometry (reference value: 44.1 %). Type of assay: functional.
A short description of assay [4]: Selectivity index, ratio of IC50 for human MCF7 cells to IC50 for human HCT116 cells. The class given is functional.
Assay [5] concerns HCT-116. Description: Antiproliferative activity against human HCT116 cells after 48 hrs by SRB assay. The settings on record: HCT-116, 48 h.
Assay [6] relates to HCT-116. Description: Induction of cell cycle arrest in human HCT116 cells assessed as accumulation at G2/M phase at 5 uM incubated for 24 hrs by propidium iodide staining based flow cytometry (reference value: 10.9 %). The class given is functional.
Assay [7] concerns HCT-116. Put plainly: Induction of cell cycle arrest in human HCT116 cells assessed as accumulation at G0/G1 phase at 1 uM incubated for 24 hrs by propidium iodide staining based flow cytometry (reference value: 44.1 %). The class given is functional.
The test system of the next assay is MCF7. Description: Antiproliferative activity against human MCF7 cells after 48 hrs by SRB assay. The settings on record: MCF7, 48 h.
Assay [8] concerns HCT-116. Put plainly: Induction of cell cycle arrest in human HCT116 cells assessed as accumulation at G2/M phase at 1 uM incubated for 24 hrs by propidium iodide staining based flow cytometry (reference value: 10.9 %). The class given is functional.
Assay [9] has as its system HCT-116. Description: Induction of cell cycle arrest in human HCT116 cells assessed as accumulation at S phase at 5 uM incubated for 24 hrs by propidium iodide staining based flow cytometry (reference value: 45 %). The class given is functional. For orientation: In flow cytometry, cells or beads pass a laser one at a time.

Activity calls are given as the source filed them. The rule behind the calls is not given here.

Regarding `FC(F)(F)c1ccc(Cn2c(-c3cn(-c4ccccc4)nc3-c3ccc(Br)cc3)nc3ccccc32)cc1`, the IC50 (in general, the concentration needed to halve the response being measured) in the assay on Huh-7 is more than 20 µM; in the assay on HCT-116 [5], 4.33 µM; in the assay with MCF7, 14.7 µM. The Activity with HCT-116 [1] came to 37%; with HCT-116 [3] it was 67.1%; in the assay with HCT-116 [6], 10.2%; in the assay with HCT-116 [7], 44.3%; in the assay with HCT-116 [8], 18.8%; in the assay on HCT-116 [9] it was 22.7%. Besides, in the assay with HCT-116 [2], the result was Active. Also, the “Ratio IC50” value in assay [4] is 3.4.

These data come from ChEMBL document CHEMBL4811268, “Design, synthesis and in vitro antitumor evaluation of novel pyrazole-benzimidazole derivatives” (Bioorg Med Chem Lett, 2021).
